LMPTP block: LMPTP phosphatase inhibitors, primary screen, biochemical, fluorescence intensity, uHTS. Low molecular weight phosphotyrosine protein phosphatase (Homo sapiens), P24666. recombinant LMPTP-A, OMFP fluorogenic substrate. inhibition, % at 20 µM. actives 0.22% (n = 360,000). AID 651560, 2012;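 active means compounds that cut the enzyme signal by at least half of the control window in the single-dose screen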
Target sequence (P24666 whole entry, looked up): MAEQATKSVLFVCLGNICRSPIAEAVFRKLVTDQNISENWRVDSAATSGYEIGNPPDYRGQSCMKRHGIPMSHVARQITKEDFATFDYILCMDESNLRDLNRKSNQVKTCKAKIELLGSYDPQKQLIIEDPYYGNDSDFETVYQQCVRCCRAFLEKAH
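Test system: LMPTP-A, protein tyrosine phosphatase of low molecular weight; Input: 0.625 nM enzyme; Incubation: 50 min dark incubation at room temperature; Signal: endpoint fluorescence intensity from OMFP dephosphorylation; Read-out basis: % inhibition versus control wells.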
DNMT1 inh: human DNMT1 methyltransferase inhibitors, primary screen, biochemical, molecular beacon, fluorescence, HinP1I cleavage, uHTS; inhibition (reported as % activation of signal), % at 10 µM; AID 588458, 2011; DNA (cytosine-5)-methyltransferase 1 (Homo sapiens), P26358; actives 0.83% (n = 360,000); in the data active means inhibition above about 50%
SUMO1-SIM PPI: modulators of SUMO1 protein-protein interactions, primary screen, biochemical, uHTS; Small ubiquitin-related modifier 1 (Homo sapiens), P63165; SUMO1 binding to a labelled peptide, TR-FRET, 1 h; inhibition, % at 20 µM; actives 0.33% (n = 360,000); AID 602429, 2012; in the data active means inhibition above about 37%
Target sequence (P63165 whole entry, looked up): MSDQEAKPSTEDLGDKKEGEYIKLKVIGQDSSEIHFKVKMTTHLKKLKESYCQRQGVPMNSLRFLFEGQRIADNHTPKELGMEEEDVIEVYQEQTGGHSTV
STEP inh: STEP phosphatase inhibitors, primary screen, biochemical, fluorescence intensity, uHTS | Tyrosine-protein phosphatase non-receptor type 5 (Homo sapiens), P54829 | recombinant STEP, OMFP fluorogenic substrate | inhibition, % at 20 µM | actives 0.25% (n = 360,000) | AID 588621, 2011;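 active means inhibition at 20 µM, scaled per plate between control wells, above about 37%, limit read from the data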
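Assay system: isolated STEP enzyme. Buffer or medium: pH 6.0 Bis-Tris with DTT and Tween 20. Also added: fluorogenic phosphatase substrate OMFP at 25 µM final. Dosing: 20 µM, 1% DMSO. Timing: 20 min reaction, room temperature, in the dark. Measured by: fluorescence intensity, excitation 480 nm, emission 540 nm. Evaluation: normalized % inhibition.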
Scp-1 inhibitor: Scp-1 phosphatase inhibitors, primary screen, biochemical, colorimetric, uHTS; actives 0.88% (n = 340,000); Recombinant Scp1, phosphopeptide, malachite green phosphate absorbance; Carboxy-terminal domain RNA polymerase II polypeptide A small phosphatase 1 (Homo …; inhibition, % at 20 µM; AID 493091, 2011;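 active means inhibition above about 50% at 20 µM, limit read from the data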
Target sequence (Q9GZU7 76-261 limits assumed): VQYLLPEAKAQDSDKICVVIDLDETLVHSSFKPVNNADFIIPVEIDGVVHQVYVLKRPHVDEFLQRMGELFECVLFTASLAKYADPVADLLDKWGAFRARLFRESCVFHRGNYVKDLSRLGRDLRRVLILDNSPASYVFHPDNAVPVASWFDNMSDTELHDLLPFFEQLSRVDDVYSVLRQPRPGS
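Test system – truncated SCP-1 phosphatase (76-261aa) · Reagent – Phosphorylated 17-residue peptide substrate · Incubation – 45 min room-temperature reaction, 5 min colour, 30 min stabiliser · Detection – colorimetric phosphate reagent with accelerator and stabiliser, absorbance at 630 nm · Measure – % inhibition at 20 µM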
DNMT1 interf DR: spectral interference with molecular beacon fluorescence, dose response, artefact control for DNMT1 inhibitor project, biochemical, fluorescent molecular beacon; spectral interference counter-screen; shares compounds with DNMT1 inh; 200 tested, under 10 active; IC50, µM
DNMT1 inh conf: DNMT1 methyltransferase inhibitor retest, confirmation, biochemical, molecular beacon, fluorescence, single concentration. inhibition, % at 10 µM. shares compounds with DNMT1 inh. actives 8% (n = 2,300). DNMT1 molecular beacon HinP1I cleavage;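 active means average inhibition of at least 30% in the single-concentration confirmation test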
Beacon interf: shows spectral interference in the DNMT1 beacon assay; shares compounds with DNMT1 inh; DNMT1 molecular beacon spectral interference counterscreen, fluorescence 485/520; activation (fluorescence interference), % at 10 µM; actives 1% (n = 2,300); AID 602387;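 active means activation of at least 30% at 10 µM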;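 further: DNMT1 catalytic domain with a HinP1I cleavage step and a FAM/dabcyl DNA beacon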
STEP conf: STEP phosphatase inhibitor hit confirmation, biochemical, fluorescence intensity, single concentration; shares compounds with STEP inh; recombinant STEP, OMFP fluorogenic substrate; inhibition, % at 20 µM; actives 32% (n = 520); AID 623866, 2012
Large screens that a line does not name were inactive (follow-up assays come after a bar, where shown). Hits are enriched below; roughly 1.7% of the tested compounds scored in any of these assays. Unless noted, how the calls were made is not given here.

CCSc1nnc(SCC(=O)c2c(N)n(C)c(=O)n(C)c2=O)s1	none
CC1(C)Cc2c(sc(NC(=O)C(=O)NCCCN3CCOCC3)c2C#N)CO1	STEP inh 68 | STEP conf inactive
COc1ccc(S(=O)(=O)Nc2noc3ccccc23)cc1	STEP inh 84.4 | STEP conf inactive
COc1ccc(CN2CCN(c3ccccc3OC)CC2)cc1OC	DNMT1 inh 67, STEP inh 91 | DNMT1 inh conf inactive | Beacon interf inactive | STEP conf inactive
COc1ccc(C(=O)Oc2ccc3ccc(=O)oc3c2)cc1	STEP inh 74 | STEP conf inactive
CC(C)C(CCNC(=O)CC(Cc1ccccc1)c1ccco1)c1ccco1 (centres undefined)	DNMT1 inh 61 | DNMT1 inh conf inactive | Beacon interf inactive
OC1COC(c2ccccc2)OC1C(O)C1OC(c2ccccc2)OCC1O (centres undefined)	none
CC(=O)OC[C@]1(OC(C)=O)C[C@@]23CC[C@H]4[C@@](C)(CCC[C@@]4(C)C(=O)O)[C@@H]2CC[C@@H]1C3	none
Cc1ccc(C)c(OCC(=O)N/N=C/c2ccc(N3CCOCC3)cc2)c1	none (no result: Scp-1 inhibitor)
Cc1cc(Cl)ccc1NC(=S)N(CCCN1CCOCC1)Cc1cccs1	STEP inh 57 | STEP conf inactive
O=c1c2ccccc2nc2sc(Nc3cccc(Cl)c3)nn12	LMPTP block 72, DNMT1 inh 107, STEP inh 70 | DNMT1 inh conf inactive | Beacon interf inactive | STEP conf inactive
Cc1ccc(/C=C/C(=O)Nc2nnc(SCc3ccc(C#N)cc3)s2)o1	none | DNMT1 inh conf inactive | Beacon interf inactive
CCCSc1nc2c(c(=O)[nH]c(=O)n2C)n1Cc1ccc(C)cc1	DNMT1 inh 53.9 | DNMT1 inh conf inactive | Beacon interf inactive
CC(=O)c1c(C)[nH]c(C(=O)OCc2csc(CC(=O)Nc3ccccc3C)n2)c1C	none
O=c1c2c3nc4ccccc4nc3n(-c3ccc4c(c3)OCCO4)c2ncn1C1CCCC1	DNMT1 inh 72, STEP inh 51, Scp-1 inhibitor 85 | DNMT1 inh conf inactive | Beacon interf inactive | STEP conf inactive
CCN1CCN(C(=S)c2ccc(OCC(=O)NCc3ccccc3)cc2)CC1	STEP inh 64 | STEP conf 25
CCCCn1nnnc1C1(C)CCC(=O)N1Cc1cccnc1 (centres undefined)	none (no result: DNMT1 inh, STEP inh, Scp-1 inhibitor)
O=C(N/N=C/c1ccccn1)c1ccc(Br)cc1	STEP inh 72.5 | STEP conf inactive
Cc1ccc(-n2c(C)cc(C(=O)OCC(=O)N3CCOCC3)c2C)cc1	none
COc1ccc(OC)c(N2C(=O)[C@@H]3C(c4ccccc4Cl)=NO[C@@H]3C2=O)c1	DNMT1 inh 114, STEP inh 55 | DNMT1 interf DR inactive | DNMT1 inh conf 60 | Beacon interf inactive | STEP conf 80
COc1cc(/C=C2/C(=O)NN(c3cccc(C)c3)C2=O)cc([N+](=O)[O-])c1O	DNMT1 inh 58.2, STEP inh 50.9 | STEP conf 44.8
Cc1ccc(-c2csc3ncn(CC#N)c(=O)c23)cc1C	none
O=C1[C@@H]2[C@@H]3C[C@@H]([C@H]4ON=C(c5ccc(Cl)cc5)[C@@H]34)[C@@H]2C(=O)N1c1ccc2c(c1)OCO2	STEP inh 46 | STEP conf inactive
COc1ccc(S(=O)(=O)N=C2C=C(C)C(=O)C(C)=C2)cc1	STEP inh 45 | STEP conf inactive
C/C(=N\NC(=O)c1ccc(OC2OCCOC2Oc2ccc(C(=O)N/N=C(\C)c3ccncc3)cc2)cc1)c1ccncc1 (centres undefined)	LMPTP block 66, SUMO1-SIM PPI 78, STEP inh 45 | STEP conf inactive
CCN(C1=NS(=O)(=O)c2ccccc21)N(CC)S(=O)(=O)c1ccc(C)cc1	STEP inh 73 | STEP conf inactive
COc1ccc(-c2csc3nc(-c4cccnc4)nc(N4CCC(C(N)=O)CC4)c23)cc1OC	STEP inh 50 | STEP conf inactive
Oc1c(N=Nc2ccc(F)cc2)ccc2ccccc12	none
Cc1ccccc1COc1cccc(/C=N/NC(=O)c2nnn(-c3nonc3N)c2C)c1	STEP inh 91.1 | STEP conf inactive
O=C(O)c1ccc(-n2ncc3c2/C(=C/c2cccc([N+](=O)[O-])c2)CC3)cc1	none
Cc1cc(/C=C2\SC(=S)N(Cc3ccco3)C2=O)c(C)n1-c1cccnc1	none
CCCCN(CC)Cc1ccc(CNC(=S)Nc2c(C)cc(C)cc2C)o1	STEP inh 85 | STEP conf 45
CCOC(=O)c1ccc2c(c1)nc(-c1ccccn1)n2CC	none
Cc1cc(C)n(-c2nc(Nc3ccccc3)nc(-n3nc(C)cc3C)n2)n1	DNMT1 inh 64 | DNMT1 inh conf inactive | Beacon interf inactive
COc1ccccc1C(=O)OCc1cc(=O)n2ccsc2n1	none
O=C1c2c(-c3ccc(Br)cc3)noc2CCN1Cc1cn(Cc2ccccc2)nn1	none (no result: DNMT1 inh, STEP inh, Scp-1 inhibitor)
CCN(CC)S(=O)(=O)c1ccc2oc(C(=O)NC(C)C)c(C)c2c1	none
COC(=O)c1cc(C#N)c(=O)[nH]c1C	DNMT1 inh 89 | DNMT1 inh conf inactive | Beacon interf inactive
NC(N)=NCCCS(=O)(=O)Nc1ccc(Nc2c3ccccc3nc3cc([N+](=O)[O-])ccc23)cc1	LMPTP block 63, DNMT1 inh 67, STEP inh 48 | DNMT1 interf DR inactive | DNMT1 inh conf 72 | Beacon interf inactive | STEP conf inactive
Cc1ccc(C(=O)N/N=C\c2ccc(-c3ccc([N+](=O)[O-])cc3)o2)cn1	STEP inh 60 | STEP conf inactive
O=S1(=O)CC(N2CCCC2)CN1Cc1ccccc1 (centres undefined)	none (no result: Scp-1 inhibitor)
COc1ccc(CCNC2CC(C)N(C)CC2C)cc1OC (centres undefined)	none
CN(C)c1ccc2nc3ccc(=[N+](C)C)cc-3sc2c1	none
COc1ccnc(CSC(N)=Nc2ccccc2OC)c1	STEP inh 35 | STEP conf inactive
CCOC(=O)C1(C)CCN1C(=O)c1cccc2ccccc12 (centres undefined)	none (no result: Scp-1 inhibitor)

Compound activity from PubChem.
